Laboratory results published in ChEMBL document CHEMBL4351006, “A new exploration towards aminothiazolquinolone oximes as potentially multi-targeting antibacterial agents: Design, synthesis and evaluation acting on microbes, DNA, HSA and topoisomerase IV” (Eur J Med Chem, 2019).
Converted amounts (≈) assume the structure as drawn.

Tests used:
[1] = tested on: Candida parapsilosis; experiment: Antifungal activity against Candida parapsilosis ATCC 22019 assessed as reduction in fungal cell viability incubated for 24 hrs by two fold serial dilution method; settings: Lodderomyces parapsilosis, ATCC 22019, 24 h
[2] = tested on: Klebsiella pneumoniae; experiment: Antibacterial activity against Klebsiella pneumoniae assessed as reduction in bacterial cell viability incubated for 24 hrs by two fold serial dilution method; format: functional
How it was run: (§1)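 Broth two-fold serial dilution run to CLSI guidelines. Chloromycin, norfloxacin and fluconazole served as reference drugs.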

[3] = tested on: Staphylococcus aureus; experiment: Antibacterial activity against Staphylococcus aureus ATCC 25923 assessed as reduction in bacterial cell viability incubated for 24 hrs by two fold serial dilution method; format: functional; settings: ATCC 25923, 24 h
How it was run: as §1

[4] = tested on: Pseudomonas aeruginosa; experiment: Antibacterial activity against Pseudomonas aeruginosa ATCC 27853 assessed as reduction in bacterial cell viability incubated for 24 hrs by two fold serial dilution method; format: functional; settings: ATCC 27853, 24 h
How it was run: as §1

[5] = tested on: Candida tropicalis; experiment: Antifungal activity against Candida tropicalis assessed as reduction in fungal cell viability incubated for 24 hrs by two fold serial dilution method; format: functional
How it was run: as §1

[6] = tested on: Staphylococcus aureus; experiment: Antibacterial activity against Staphylococcus aureus ATCC 29213 assessed as reduction in bacterial cell viability incubated for 24 hrs by two fold serial dilution method; format: functional; settings: ATCC 29213, 24 h
How it was run: as §1

[7] = tested on: Escherichia coli; experiment: Antibacterial activity against Escherichia coli assessed as reduction in bacterial cell viability incubated for 24 hrs by two fold serial dilution method; format: functional
How it was run: as §1

[8] = tested on: Escherichia coli; experiment: Antibacterial activity against Escherichia coli ATCC 25922 assessed as reduction in bacterial cell viability incubated for 24 hrs by two fold serial dilution method; format: functional; settings: ATCC 25922, 24 h
How it was run: as §1

[9] = tested on: Candida albicans; experiment: Antifungal activity against Candida albicans ATCC 90023 assessed as reduction in fungal cell viability incubated for 24 hrs by two fold serial dilution method; format: functional; settings: ATCC 90023, 24 h
How it was run: as §1

[10] = tested on: Pseudomonas aeruginosa; experiment: Antibacterial activity against Pseudomonas aeruginosa assessed as reduction in bacterial cell viability incubated for 24 hrs by two fold serial dilution method; format: functional
How it was run: as §1

[11] = tested on: Staphylococcus aureus; experiment: Antibacterial activity against methicillin resistant Staphylococcus aureus N315 assessed as reduction in bacterial cell viability incubated for 24 hrs by two fold serial dilution method; format: functional; settings: N315, 24 h
How it was run: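 MIC by two-fold serial dilution following CLSI, with chloromycin and norfloxacin as reference drugs.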

[12] = tested on: Acinetobacter baumannii; experiment: Antibacterial activity against Acinetobacter baumannii assessed as reduction in bacterial cell viability incubated for 24 hrs by two fold serial dilution method; format: functional
How it was run: as §1

[13] = tested on: Staphylococcus aureus; experiment: Antibacterial activity against Staphylococcus aureus assessed as reduction in bacterial cell viability incubated for 24 hrs by two fold serial dilution method; format: functional
How it was run: as §1

[14] = tested on: Candida albicans; experiment: Antifungal activity against Candida albicans assessed as reduction in fungal cell viability incubated for 24 hrs by two fold serial dilution method; format: functional
How it was run: as §1

[15] = tested on: Enterococcus faecalis; experiment: Antibacterial activity against Enterococcus faecalis assessed as reduction in bacterial cell viability incubated for 24 hrs by two fold serial dilution method; format: functional
How it was run: as §1

[16] = tested on: Aspergillus fumigatus; experiment: Antifungal activity against Aspergillus fumigatus assessed as reduction in fungal cell viability incubated for 24 hrs by two fold serial dilution method; format: functional
How it was run: as §1

| SMILES | MIC [1] [µM] | MIC [2] [µM] | MIC [3] [µM] | MIC [4] [µM] | MIC [5] [µM] | MIC [6] [µM] | MIC [7] [µM] | MIC [8] [µM] | MIC [9] [µM] | MIC [10] [µM] | MIC [11] [µM] | MIC [12] [µM] | MIC [13] [µM] | MIC [14] [µM] | MIC [15] [µM] | MIC [16] [µM] |
| --- | --- | --- | --- | --- | --- | --- | --- | --- | --- | --- | --- | --- | --- | --- | --- | --- |
| CCn1cc(-c2csc(N)n2)c(=O)c2cc(N3CCN(C/C(=N/OC)c4ccc(OC)cc4)CC3)c(Cl)cc21 | 451 (≈ 256 µg/mL) | 451 (≈ 256 µg/mL) | 451 (≈ 256 µg/mL) | 451 (≈ 256 µg/mL) | 226 (≈ 128 µg/mL) | 451 (≈ 256 µg/mL) | 451 (≈ 256 µg/mL) | 451 (≈ 256 µg/mL) | 226 (≈ 128 µg/mL) | 451 (≈ 256 µg/mL) | 451 (≈ 256 µg/mL) | 451 (≈ 256 µg/mL) | 451 (≈ 256 µg/mL) | 451 (≈ 256 µg/mL) | 451 (≈ 256 µg/mL) | 451 (≈ 256 µg/mL) |
| CCn1cc(-c2csc(N)n2)c(=O)c2cc(N3CCN(C/C(=N/OC)c4ccc(Cl)cc4)CC3)c(Cl)cc21 | 448 (≈ 256 µg/mL) | 448 (≈ 256 µg/mL) | 224 (≈ 128 µg/mL) | 448 (≈ 256 µg/mL) | 448 (≈ 256 µg/mL) | 224 (≈ 128 µg/mL) | 448 (≈ 256 µg/mL) | 448 (≈ 256 µg/mL) | 224 (≈ 128 µg/mL) | 448 (≈ 256 µg/mL) | 224 (≈ 128 µg/mL) | 448 (≈ 256 µg/mL) | 224 (≈ 128 µg/mL) | 448 (≈ 256 µg/mL) | 448 (≈ 256 µg/mL) | 448 (≈ 256 µg/mL) |
| CCn1cc(-c2csc(N)n2)c(=O)c2cc(N3CCN(C/C(C)=N/O)CC3)c(Cl)cc21 | 278 (≈ 128 µg/mL) | 139 (≈ 64.1 µg/mL) | 17 (≈ 7.84 µg/mL) | 555 (≈ 256 µg/mL) | 278 (≈ 128 µg/mL) | 139 (≈ 64.1 µg/mL) | 69 (≈ 31.8 µg/mL) | 278 (≈ 128 µg/mL) | 139 (≈ 64.1 µg/mL) | 139 (≈ 64.1 µg/mL) | 139 (≈ 64.1 µg/mL) | 278 (≈ 128 µg/mL) | 35 (≈ 16.1 µg/mL) | 69 (≈ 31.8 µg/mL) | 139 (≈ 64.1 µg/mL) | 278 (≈ 128 µg/mL) |
| CCn1cc(-c2csc(N)n2)c(=O)c2cc(N3CCN(C/C(=N/OC)c4ccc(Cl)cc4Cl)CC3)c(Cl)cc21 | 422 (≈ 256 µg/mL) | 422 (≈ 256 µg/mL) | 422 (≈ 256 µg/mL) | 422 (≈ 256 µg/mL) | 422 (≈ 256 µg/mL) | 211 (≈ 128 µg/mL) | 422 (≈ 256 µg/mL) | 422 (≈ 256 µg/mL) | 845 (≈ 512 µg/mL) | 422 (≈ 256 µg/mL) | 211 (≈ 128 µg/mL) | 422 (≈ 256 µg/mL) | 422 (≈ 256 µg/mL) | 422 (≈ 256 µg/mL) | 211 (≈ 128 µg/mL) | 422 (≈ 256 µg/mL) |
